Laboratory results from ChEMBL document CHEMBL1153726, “Synthesis and anticancer activity of sclerophytin-inspired hydroisobenzofurans” (Bioorg Med Chem Lett, 2009).

Assays:
Type in all cases: functional
[1] = tested on: NCI/ADR-RES; experiment: Growth inhibition of human NCI/ADR-RES cells at 1 nM after 96 hrs by MTT assay; set-up: scale not given: the % may be the effect or the level left
[2] = tested on: COLO 205; experiment: Growth inhibition of human COLO205 cells at 1 nM after 96 hrs by MTT assay; set-up: scale not given: the % may be the effect or the level left
[3] = tested on: MCF7; experiment: Growth inhibition of human MCF7 cells at 1 uM after 96 hrs by MTT assay; set-up: scale not given: the % may be the effect or the level left
[4] = tested on: SK-OV-3; experiment: Growth inhibition of human SKOV3 cells at 1 nM after 96 hrs by MTT assay; set-up: scale not given: the % may be the effect or the level left
[5] = tested on: SW-620; experiment: Growth inhibition of human SW620 cells after 96 hrs by MTT assay; settings: SW-620, 96 h
Outline: (§1)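 Tested in the NCI 60-cell-line panel in five-dose format; GI50 and LC50 values reported for each cell line.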

[6] = tested on: HT-29; experiment: Growth inhibition of human HT-29 cells at 1 uM after 96 hrs by MTT assay; set-up: scale not given: the % may be the effect or the level left
[7] = tested on: OVCAR-3; experiment: Growth inhibition of human OVCAR-3 cells at 1 nM after 96 hrs by MTT assay; set-up: scale not given: the % may be the effect or the level left
[8] = tested on: ACHN; experiment: Growth inhibition of human ACHN cells at 10 nM after 96 hrs by MTT assay; set-up: scale not given: the % may be the effect or the level left
[9] = tested on: MOLT-4; experiment: Growth inhibition of human MOLT4 cells after 96 hrs by MTT assay; settings: MOLT-4, 96 h
Outline: (§2)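 Run in the NCI 60 human tumour cell line panel as a five-dose assay. GI50 and LC50 were reported for each cell line.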

[10] = tested on: HCT-116; experiment: Growth inhibition of human HCT116 cells at 1 uM after 96 hrs by MTT assay; set-up: scale not given: the % may be the effect or the level left
[11] = tested on: NCI-H522; experiment: Growth inhibition of human NCI-H522 cells at 1 uM after 96 hrs by MTT assay; set-up: scale not given: the % may be the effect or the level left
[12] = tested on: MDA-MB-468; experiment: Growth inhibition of human MDA-MB-468 cells after 96 hrs by MTT assay; settings: MDA-MB-468, 96 h; outline: as §2
[13] = tested on: MDA-MB-435; experiment: Growth inhibition of human MDA-MB-435 cells at 10 nM after 96 hrs by MTT assay; set-up: scale not given: the % may be the effect or the level left
[14] = tested on: A498; experiment: Growth inhibition of human A498 cells after 96 hrs by MTT assay; settings: A498, 96 h
[15] = tested on: LOX IMVI; experiment: Growth inhibition of human LOXIMVI cells at 1 nM after 96 hrs by MTT assay; set-up: scale not given: the % may be the effect or the level left
[16] = tested on: UACC-257; experiment: Growth inhibition of human UACC257 cells at 1 nM after 96 hrs by MTT assay; set-up: scale not given: the % may be the effect or the level left
[17] = tested on: SK-MEL-28; experiment: Growth inhibition of human SK-MEL-28 cells at 10 uM after 96 hrs by MTT assay; set-up: scale not given: the % may be the effect or the level left
[18] = tested on: UO-31; experiment: Growth inhibition of human UO31 cells at 1 nM after 96 hrs by MTT assay; set-up: scale not given: the % may be the effect or the level left
[19] = tested on: A549; experiment: Growth inhibition of human A549 cells at 1 uM after 96 hrs by MTT assay; set-up: scale not given: the % may be the effect or the level left
[20] = tested on: RXF 393; experiment: Growth inhibition of human RXF393 cells at 100 nM after 96 hrs by MTT assay; set-up: scale not given: the % may be the effect or the level left
[21] = tested on: MDA-MB-435; experiment: Growth inhibition of human MDA-MB-435 cells at 1 uM after 96 hrs by MTT assay; set-up: scale not given: the % may be the effect or the level left
[22] = tested on: SN12C; experiment: Growth inhibition of human SN12C cells after 96 hrs by MTT assay; outline: as §1
[23] = tested on: SR; experiment: Growth inhibition of human SR cells at 1 uM after 96 hrs by MTT assay; set-up: scale not given: the % may be the effect or the level left
[24] = tested on: OVCAR-5; experiment: Growth inhibition of human OVCAR5 cells at 10 uM after 96 hrs by MTT assay; set-up: scale not given: the % may be the effect or the level left
[25] = Growth inhibition of human RPMI8266 cells at 100 nM after 96 hrs by MTT assay; set-up: scale not given: the % may be the effect or the level left
[26] = read-out: LC50 (the source's name)
[27] = read-out: Log10GI50 (converted)
[28] = read-out: Log10LC50 (converted)

C=C(C)[C@H]1CC=C(C)C2=CO[C@@H](c3ccccc3F)[C@@H]21
Activity [1]: 105% | Activity [2]: 101% | Activity [3]: 26% | Activity [4]: 98% | GI50 ([5]; read-out: GI50): 4.49 µM | CC50 [5, 26]: 43.4 µM | GI50 [5, 27]: 4.47 µM | CC50 [5, 28]: 43.7 µM | TGI ([5]; read-out: Log10TGI (converted)): 15.8 µM | TGI ([5]; read-out: TGI): 15.9 µM | Activity [6]: 22% | Activity [7]: 88% | Activity [8]: 96% | GI50 ([9]; read-out: GI50): 2.12 µM | CC50 [9, 26]: 56.2 µM | GI50 [9, 27]: 2.14 µM | CC50 [9, 28]: 56.2 µM | TGI ([9]; read-out: Log10TGI (converted)): 7.08 µM | TGI ([9]; read-out: TGI): 7.03 µM | Activity [10]: 15% | Activity [11]: 29% | GI50 ([12]; read-out: GI50): 1.43 µM | CC50 [12, 26]: 66.1 µM | GI50 [12, 27]: 1.45 µM | CC50 [12, 28]: 66.1 µM | TGI ([12]; read-out: Log10TGI (converted)): 14.1 µM | TGI ([12]; read-out: TGI): 14.1 µM | Activity [13]: 83% | GI50 ([14]; read-out: GI50): 2.34 µM | CC50 [14, 26]: 26.5 µM | GI50 [14, 27]: 2.34 µM | CC50 [14, 28]: 26.3 µM | TGI ([14]; read-out: Log10TGI (converted)): 7.08 µM | TGI ([14]; read-out: TGI): 7.07 µM | Activity [15]: 97% | Activity [16]: 91% | Activity [17]: 110.2% | Activity [18]: 89% | Activity [19]: 38% | Activity [20]: 84% | Activity [21]: 4% | GI50 ([22]; read-out: GI50): 6.63 µM | CC50 [22, 26]: 45.9 µM | GI50 [22, 27]: 6.61 µM | CC50 [22, 28]: 45.7 µM | TGI ([22]; read-out: Log10TGI (converted)): 20.4 µM | TGI ([22]; read-out: TGI): 20.3 µM | Activity [23]: -36% | Activity [24]: 100.16% | Activity [25]: 23%
